Bioassay records: PubChem BioAssay, several laboratories
NPY2 pot ag: potentiators or agonists of human neuropeptide Y receptor Y2 | cells expressing NPY-Y2, potentiator/agonist read-out | activation, % at 3.6 µM | actives 0.45% (n = 220,000) | AID 1359; in the data active means activation above about 27%;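 further: cells stimulated with NPY near EC25 plus isoproterenol at EC100; 0% = vehicle plus submaximal agonist and 100% = vehicle plus saturating agonist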
Target sequence (P49146 whole entry, looked up): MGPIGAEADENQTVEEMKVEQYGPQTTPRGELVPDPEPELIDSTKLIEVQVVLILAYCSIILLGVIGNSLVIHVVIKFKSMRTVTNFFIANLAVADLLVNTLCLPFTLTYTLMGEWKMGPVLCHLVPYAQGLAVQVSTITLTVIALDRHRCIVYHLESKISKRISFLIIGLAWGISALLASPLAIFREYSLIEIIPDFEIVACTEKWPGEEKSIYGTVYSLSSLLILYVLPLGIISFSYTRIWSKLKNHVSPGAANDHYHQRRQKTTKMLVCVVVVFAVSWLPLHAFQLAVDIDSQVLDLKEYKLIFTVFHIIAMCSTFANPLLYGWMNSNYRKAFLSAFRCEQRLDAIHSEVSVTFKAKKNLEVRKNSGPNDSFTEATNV
RAM inhibit: inhibitors of the yeast RAM network; S. cerevisiae dse1pr::URA3 reporter, 5-FOA growth OD615, 2 d; analog-sensitive cbk1-as2 kinase mutant strain; inhibition, % at 50 µM; actives 1.8% (n = 190,000); AID 868;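 active means inhibition above a set limit, 3 SD over mean compound inhibition, cut at about 8.4% in these data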;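 further: 0% = DMSO-only wells with no growth and 100% = 10 µM 1-NA-PP1 full growth; inhibition rescues growth on 5-FOA so higher OD means more RAM inhibition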
NPY-Y1 antag: NPY-Y1 (human) receptor antagonism | P25929 | HEK293-CNG Y1 cells, membrane potential fluorescence; NPY at EC95, then isoproterenol | inhibition, % at 3.6 µM | actives 1% (n = 200,000);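 active means inhibition above the campaign mean inhibition of all tested compounds plus 3 SD, cut at about 20% in these data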;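 further: 0% = DMSO wells given NPY plus isoproterenol and 100% = isoproterenol alone without NPY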
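Assay system: HEK293 Y1/CNG channel cell line; Doses: single compound dose of 3.6 µM, 0.4% DMSO; Timing: dye 3 h, compound 60 min room temperature, stimulation 45 min; Technique: Membrane-potential fluorescent dye readout; Measure: % inhibition of NPY effect.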
NPY-Y1 PAM-ag: potentiates or activates human NPY-Y1 receptor; P25929; actives 0.37% (n = 220,000); activation, % at 3.6 µM; NPY-Y1 expressing cells, potentiator/agonist activation; AID 1304; in the data active means activation above about 33%, passing the limit was not always enough;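 further: cells stimulated with NPY at EC10 then isoproterenol at EC100; 0% = low agonist plus stimulus and 100% = saturating agonist plus stimulus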
NPY Y2 blocker: NPY-Y2 (human) receptor antagonism. P49146. NPY-Y2 expressing cells, antagonist mode. inhibition, % at 2.7 µM. actives 0.99% (n = 140,000); in the data active means inhibition above about 17%;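 further: 0% = vehicle with agonist challenge and 100% = reference antagonist with challenge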
WT yeast gro inh: growth inhibition of WT yeast, mitochondrial fusion screen. mitochondrial fusion phenotypic screen, WT strain. actives 2.1% (n = 190,000). inhibition, % at 10 µM; in the data active means inhibition above about 58%; tested in S. cerevisiae
NPY1 antag ctr: counter-screen for NPY-Y2 antagonists: human NPY-Y1 antagonism; shares compounds with NPY Y2 blocker; cell-based NPY-Y1 antagonism counterscreen; inhibition, % at 3.6 µM; actives 19% (n = 710); in the data active means inhibition above about 20%;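 further: cells challenged with NPY then isoproterenol with cAMP sensed through a CNG channel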
NPY-Y2 ant conf: human NPY-Y2 antagonism, confirmation. shares compounds with NPY Y2 blocker. HEK293 NPY-Y2 CNG channel, membrane potential fluorescence. inhibition, % at 2.8 µM. actives 32% (n = 710). AID 1257;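 active means mean inhibition of triplicate wells above the hit cutoff set in the primary screen, cut at about 17% in these data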;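 further: 0% = DMSO with NPY challenge and 100% = BIIE0246 high control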
* hit, by the source's call; / = no result given. Most compounds without a hit are left out; they make up all but 4.9% or so of the library.

SMILES	NPY2 pot ag	RAM inhibit	NPY-Y1 antag	NPY-Y1 PAM-ag	NPY Y2 blocker	WT yeast gro inh	NPY1 antag ctr	NPY-Y2 ant conf
Cc1ccc(C(=O)/C=C\C(=O)c2ccc(C)cc2)cc1	-2.1	3.1	12.1	-26.8	20.3*	69.7	45.3*	110.6*
CCOC(=O)c1c(CSC(=N)N)n(-c2ccc(Br)cc2)c2cc(Br)c(OC(C)=O)cc12	73.8*	4.6	-3.4	81.4*	25.6*	45.8	13.6	16.0
COc1ccccc1N1CCN(C(=O)N2CCOCC2)CC1	-22.5	0.1	2.0	-7.3	1.0	7.2	/	/
CCn1cc(CN(C)S(=O)(=O)c2ccc3ccccc3c2)c(C)n1	14.3	0.5	-1.4	0.6	24.6*	19.5	11.9	1.4
Cc1cc(N2CCN(c3ccccc3)CC2)n2c(n1)nc1ccccc12	-27.6	0.4	12.4	-39.8	22.4*	11.1	3.3	4.6
c1ccc(N2CCN(c3nc(NCc4ccco4)c4ccccc4n3)CC2)cc1	31.8*	1.5	11.7	-7.3	19.4*	-7.8	9.2	7.0
c1ccc(-c2c(-c3ccccc3)n(Cc3ccco3)c3ncnc(NCCCn4ccnc4)c23)cc1	-27.4	-0.6	13.4	-55.3	29.4*	73.0*	9.8	11.7
O=C(CCCN1C(=O)c2ccccc2C1=O)Nc1nc2ccccc2[nH]1	-11.2	/	/	2.9	/	/	/	/
CCc1nc(N(CC)CC)c2oc3ccccc3c2n1	-9.4	0.1	13.8	-15.3	19.1*	28.3	8.6	6.0
Cc1cc(C)nc(SCc2nnc(SCC(=O)Nc3nccs3)n2C)n1	2.3	0.4	1.8	-12.8	-0.7	-4.1	/	/
CCCC[C@@H]1C[C@H]1[C@@H](NC(=O)c1cccs1)c1ccc(Cl)cc1	0.7	9.8*	2.4	-46.2	18.0*	70.0*	12.6	16.7
N#C/C(=C\c1cn(CCOc2ccccc2)c2ccccc12)C(=O)NCc1ccco1	-4.9	4.4	6.4	-12.8	1.1	2.2	/	/
CCOC(=O)C(NCCCO)c1ccccc1 (configuration not stated)	-10.6	1.6	-2.3	20.5	-0.2	-0.4	/	/
COc1ccc2cc3cc(C(=O)Nc4ccccc4N4CCN(C)CC4)oc3nc2c1	-0.9	-0.1	16.6	-18.8	17.7*	19.2	6.5	16.2
N#Cc1nc(-c2cccs2)oc1N1CCN(c2ccccc2)CC1	-6.9	7.3	12.2	-48.8	18.0*	4.4	7.3	12.0
Cc1cc(NC(=O)CCC(=O)N(CCC(C)C)CC(=O)NCC2CCCO2)no1 (configuration not stated)	-5.3	0.7	0.8	-9.4	1.3	-11.4	/	/
COc1cc(NC(=S)NC(=O)c2ccc(C)cc2C)ccc1NC(=O)c1cccs1	-7.2	6.6	6.5	-37.1	1.3	3.8	/	/
N=c1c2c(-c3ccccc3)c(-c3ccccc3)n(Cc3ccco3)c2ncn1Cc1ccccc1	54.2*	0.5	2.7	56.4*	20.5*	/	2.5	-3.7
COc1ccc(-c2oc(NC(C)=O)c(C#N)c2-c2ccc(OC)cc2)cc1	-2.5	1.9	4.6	3.1	1.9	1.4	/	/
CCCCOc1ccc(C2=NNC(=O)CC2)cc1	-9.9	-0.6	9.4	-39.6	22.5*	-1.0	19.0	39.4*
O=C(Nc1nc2ccccc2[nH]1)c1ccc(Br)o1	5.8	3.0	14.5	-9.0	/	2.2	/	/
c1ccc2c(N3CCCCC3)nc(N3CCCCC3)nc2c1	-16.4	-0.5	-0.1	-7.2	23.1*	7.1	4.6	1.5
c1coc(CNc2nc(N3CCCCC3)nc3ccccc23)c1	-8.1	1.4	19.4	-22.7	26.4*	-5.5	18.1	15.5
Cc1cc(NC(=O)Nc2cccc3ccccc23)no1	-1.1	2.7	-2.8	1.1	3.5	8.2	/	/
